Our source for the inhibition, Activity and IC50 values is ChEMBL document CHEMBL1138155, “A lactosylated steroid contributes in vivo therapeutic benefits in experimental models of mouse lymphoma and human glioblastoma” (J Med Chem, 2006).

For data set [1], the system named is A549. Briefly: Antimigratory activity against human A549 NSCLC cell line at 100 nM after 22h. Type of data set: functional. Conditions: A549, 22 h. The method, boiled down:
(§1)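 Computer-assisted videomicroscopy tracking of living cultured cells, one image every 4 min over 24 h; migration scored as maximum relative distance from origin (MRDO) per cell, read at 12 or 22 h with compound at 100 nM or without (control). Control normalized to 0%. Triplicate analyses, 121–184 cells per condition; mean ± standard error.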

Data set [2] deals with Mus musculus. Briefly: Toxicity in mice at 160 mg/kg, ip 28 days post dose. Type of data set: organism-based. Also on record: dose 160 mg/kg, route intraperitoneal. Particulars: in vivo, 672 h. The essentials: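 Healthy, non-tumor-grafted mice received a single acute ip dose of 160 mg/kg. Body weight and survival were recorded over at least 28 days after dosing to detect toxic effects.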

The test system of data set [3] is Hs 683. Description: Cytotoxicity against human Hs683 cancer cell line. In kind it is functional, cell-based. The method, boiled down:
(§2)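 Colorimetric MTT assay on cultured human cancer cells after 3 days of continuous drug exposure. IC50 is the concentration that reduces overall cell-population growth by 50% relative to untreated cells.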

Data set [4] relates to PC-3. Briefly: Antimigratory activity against human PC3 prostate cancer cell line at 100 nM after 12h. Type of data set: functional. Particulars: PC-3, 12 h. The essentials: as §1
The subject of data set [5] is PC-3. Briefly: Antimigratory activity against human PC3 prostate cancer cell line at 100 nM after 22h. In kind it is functional. Conditions: PC-3, 22 h. The method, boiled down: as §1
For data set [6], the system named is HCT-15. Description: Cytotoxicity against human HCT15 colon cancer cell line. Type of data set: functional, cell-based. The essentials: as §2
Data set [7] relates to U373 MG. Description: Cytotoxicity against human U373 glioblastoma cell line. In kind it is functional, cell-based, U-373MG ATCC. The method, boiled down:
as §2

The subject of data set [8] is U373 MG. Briefly: Antimigratory activity against human U373 glioblastoma cell line at 100nM after 22h. In kind it is functional, U-373MG ATCC. The method, boiled down: as §1
The test system of data set [9] is PC-3. Briefly: Cytotoxicity against human PC3 prostate cancer cell line. In kind it is functional, cell-based. The essentials:
as §2

For data set [10], the system named is A549. Description: Antimigratory activity against human A549 NSCLC cell line at 100 nM after 12h. Type of data set: functional. Conditions: A549, 12 h. The essentials: as §1
Data set [11] relates to A549. Description: Cytotoxicity against human A549 NSCLC cell line. Type of data set: functional, cell-based. The method, boiled down: as §2
The subject of data set [12] is U373 MG. Briefly: Antimigratory activity against human U373 glioblastoma cell line at 100 nM after 12h. In kind it is functional, U-373MG ATCC. The method, boiled down:
as §1

For data set [13], the system named is MCF7. Description: Cytotoxicity against human MCF7 breast cancer cell line. In kind it is functional, cell-based. The essentials:
as §2

Regarding `COc1ccc(OC)c([C@@H]2C[C@H]3[C@@H]4CC=C5C[C@@H](O[C@@H]6O[C@H](CO[C@H]7O[C@H](CO)[C@@H](O)[C@H](O)[C@H]7O)[C@@H](O)[C@H](O)[C@H]6O)CC[C@]5(C)[C@H]4CC[C@]3(C)[C@H]2C(C)=O)c1`, the inhibition (commonly the relative decrease from the control value, in per cent) at 0.1 µM in [1] is -40%; in [4], -7%; in data set [5], -9%; in [8], -18%; in data set [10], -34%; in data set [12], -18%. The Activity result in [2] was “Non-toxic”. Also, the IC50 in data set [3], in data set [6], in data set [7], in [9], in [11] and in data set [13] was over 10 µM in each case.

Consider `COc1ccc(OC)c([C@@H]2C[C@H]3[C@@H]4CC=C5C[C@@H](O[C@@H]6O[C@H](CO)[C@@H](O)[C@H](O)[C@H]6O)CC[C@]5(C)[C@H]4CC[C@]3(C)[C@H]2C(C)=O)c1`, for which the inhibition at 0.1 µM in data set [1] is 9%; in data set [4], 2%; in [5], 6%; in data set [8], -8%; in data set [10] it was 2%; in [12], -6%. Moreover, in data set [2], the Activity entry is reported as “Non-toxic”. Moreover, the IC50 in [3], in data set [6], in [7], in data set [9], in [11] and in data set [13] was over 10 µM in each case.

In the case of `COc1ccc(OC)c([C@@H]2C[C@H]3[C@@H]4CC=C5C[C@@H](O[C@@H]6O[C@H](CO)[C@@H](O)[C@H](O)[C@H]6NC(C)=O)CC[C@]5(C)[C@H]4CC[C@]3(C)[C@H]2C(C)=O)c1`, the inhibition at 0.1 µM in data set [1] is -39%; in data set [4], 11%; in data set [5] it was 12%; in data set [8], -3%; in [10] it was -39%; in data set [12] it was -17%. The Activity entry in [2] is recorded as “Non-toxic”. Besides, the IC50 in data set [3], in data set [6], in data set [7], in data set [9], in data set [11] and in data set [13] was over 10 µM in each case.

In the case of `COc1ccc(OC)c([C@@H]2C[C@H]3[C@@H]4CC=C5C[C@@H](O[C@@H]6O[C@H](CO)[C@@H](O)[C@H](O)[C@@H]6O)CC[C@]5(C)[C@H]4CC[C@]3(C)[C@H]2C(C)=O)c1`, the inhibition at 0.1 µM in data set [1] was 1%; in [4], 2%; in data set [5], -1%; in [8] it was -4%; in data set [10], 20%; in [12], 2%. In addition, the Activity result in [2] is recorded as “Non-toxic”. Moreover, the IC50 in data set [3], in [6], in data set [7], in data set [9], in data set [11] and in [13] was over 10 µM in each case.

`COc1ccc(OC)c([C@@H]2C[C@H]3[C@@H]4CC=C5C[C@@H](O)CC[C@]5(C)[C@H]4CC[C@]3(C)[C@H]2C(C)=O)c1`: the inhibition at 0.1 µM in data set [1] was found to be 6%; in [4] it was 5%; in data set [5] it was 10%; in [8], 7%; in data set [10] it was 0%; in data set [12], 2%. The Activity entry in data set [2] was “Non-toxic”. The IC50 in data set [3], in data set [6], in data set [7], in data set [9], in data set [11] and in data set [13] was over 10 µM each time.

Regarding `COc1ccc(OC)c([C@@H]2C[C@H]3[C@@H]4CC=C5C[C@@H](O)CC[C@]5(C)[C@H]4CC[C@]3(C)[C@H]2[C@H](C)O)c1`, in [2], the Activity result is reported as “Non-toxic”. The IC50 in data set [3], in data set [6], in [7], in data set [9], in data set [11] and in [13] was over 10 µM throughout.

Take `COc1ccc(OC)c([C@@H]2C[C@H]3[C@@H]4CC=C5C[C@@H](O[C@H]6O[C@@H](C)[C@@H](O)[C@@H](O)[C@@H]6O)CC[C@]5(C)[C@H]4CC[C@]3(C)[C@H]2[C@H](C)O[C@H]2O[C@@H](C)[C@@H](O)[C@@H](O)[C@@H]2O)c1`: the inhibition at 0.1 µM in [1] was -4%; in [4], -41%; in data set [5] it was -45%; in data set [8] it was -4%; in data set [10] it was -6%; in data set [12], -4%. Moreover, in data set [2], the Activity entry is “Non-toxic”. Also, the IC50 in data set [3], in [6], in [7], in [9], in data set [11] and in [13] was over 10 µM throughout.

As for `COc1ccc(OC)c([C@@H]2C[C@H]3[C@@H]4CC=C5C[C@@H](O[C@H]6O[C@H](CO)[C@@H](O[C@H]7O[C@H](CO)[C@@H](O)[C@H](O)[C@H]7O)[C@H](O)[C@H]6O)CC[C@]5(C)[C@H]4CC[C@]3(C)[C@H]2C(C)=O)c1`, the inhibition at 0.1 µM was 5% in data set [1]; -5% in [4]; -5% in data set [5]; -8% in data set [8]; 10% in data set [10]; 2% in data set [12]. The Activity entry in data set [2] is on record as “Non-toxic”. For the same compound, the IC50 in data set [3], in data set [6], in data set [7], in data set [9], in [11] and in [13] was over 10 µM in each case.

For `COc1ccc(OC)c([C@@H]2C[C@H]3[C@@H]4CC=C5C[C@@H](O[C@H]6O[C@H](CO)[C@@H](O[C@@H]7O[C@H](CO)[C@H](O)[C@H](O)[C@H]7O)[C@H](O)[C@H]6O)CC[C@]5(C)[C@H]4CC[C@]3(C)[C@H]2C(C)=O)c1`, the inhibition at 0.1 µM was -5% in data set [1]; -51% in data set [4]; -34% in data set [5]; -31% in data set [8]; 8% in data set [10]; -29% in data set [12]. Further, the Activity result in data set [2] was “Non-toxic”. Also, the IC50 in data set [3], in data set [6], in [7], in data set [9], in data set [11] and in data set [13] was over 10 µM each time.

Consider `COc1ccc(OC)c([C@@H]2C[C@H]3[C@@H]4CC=C5C[C@@H](O[C@H]6O[C@H](CO[C@@H]7O[C@H](CO)[C@@H](O)[C@H](O)[C@H]7O)[C@@H](O)[C@H](O)[C@H]6O)CC[C@]5(C)[C@H]4CC[C@]3(C)[C@H]2C(C)=O)c1`, for which the inhibition at 0.1 µM in data set [1] is -4%; in [4], 11%; in data set [5], -1%; in data set [8], -1%; in [10], 0%; in data set [12], 0%. Besides, the Activity entry in data set [2] is reported as “Non-toxic”. Besides, the IC50 in [3], in data set [6], in data set [7], in data set [9], in data set [11] and in data set [13] was over 10 µM throughout.

As to `COc1ccc(OC)c([C@@H]2C[C@H]3[C@@H]4CC=C5C[C@@H](O[C@H]6O[C@@H](C)[C@@H](O)[C@@H](O)[C@@H]6O)CC[C@]5(C)[C@H]4CC[C@]3(C)[C@H]2C(C)=O)c1`, the inhibition at 0.1 µM in data set [1] was -8%; in [4], -23%; in data set [5] it was -15%; in [8], -38%; in data set [10], -8%; in data set [12], -25%. In addition, in data set [2], the Activity result is given as “Non-toxic”. The IC50 in [3], in data set [6], in data set [7], in data set [9], in data set [11] and in data set [13] was over 10 µM each time.

In the case of `COc1ccc(OC)c([C@@H]2C[C@H]3[C@@H]4CC=C5C[C@@H](O[C@@H]6O[C@H](CO)[C@@H](O[C@@H]7O[C@H](CO)[C@@H](O)[C@H](O)[C@H]7O)[C@H](O)[C@H]6O)CC[C@]5(C)[C@H]4CC[C@]3(C)[C@H]2C(C)=O)c1`, the inhibition at 0.1 µM in [1] is -34%; in data set [4] it was 13%; in data set [5], -7%; in data set [8] it was -9%; in data set [10], -30%; in data set [12], 8%. Also, in data set [2], the Activity entry is “Non-toxic”. Moreover, the IC50 in data set [3], in [6], in data set [7], in data set [9], in data set [11] and in data set [13] was over 10 µM throughout.
